Experimental data taken from ChEMBL document CHEMBL1135731, “Synthesis and nicotinic binding studies on enantiopure diazine analogues of the novel (2-chloro-5-pyridyl)-9-azabicyclo[4.2.1]non-2-ene UB-165” (J Med Chem, 2002).

Legend:
[1] = target: Neuronal acetylcholine receptor subunit alpha-7 (Rattus norvegicus, UniProt Q05941); experiment: Binding affinity to subtype Nicotinic acetylcholine receptor alpha7 using [3H]-MLA as radioligand in rat brain; assay type: tissue-based
Summary of the method: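 Rat brain membrane fractions in HEPES-salt solution, competition against [3H]MLA at 22 °C. Nonspecific binding defined with 1 μM MLA. […] Mean ± SEM of 3-5 independent experiments.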

[2] = target: Neuronal acetylcholine receptor; alpha4/beta2 (Rattus norvegicus, UniProt P09483+P12390); experiment: Binding affinity to Nicotinic acetylcholine receptor alpha4-beta2 using +/-[3H]epibatidine as radioligand in rat brain; assay type: tissue-based
Chain of Neuronal acetylcholine receptor; alpha4/beta2 (P09483 whole entry): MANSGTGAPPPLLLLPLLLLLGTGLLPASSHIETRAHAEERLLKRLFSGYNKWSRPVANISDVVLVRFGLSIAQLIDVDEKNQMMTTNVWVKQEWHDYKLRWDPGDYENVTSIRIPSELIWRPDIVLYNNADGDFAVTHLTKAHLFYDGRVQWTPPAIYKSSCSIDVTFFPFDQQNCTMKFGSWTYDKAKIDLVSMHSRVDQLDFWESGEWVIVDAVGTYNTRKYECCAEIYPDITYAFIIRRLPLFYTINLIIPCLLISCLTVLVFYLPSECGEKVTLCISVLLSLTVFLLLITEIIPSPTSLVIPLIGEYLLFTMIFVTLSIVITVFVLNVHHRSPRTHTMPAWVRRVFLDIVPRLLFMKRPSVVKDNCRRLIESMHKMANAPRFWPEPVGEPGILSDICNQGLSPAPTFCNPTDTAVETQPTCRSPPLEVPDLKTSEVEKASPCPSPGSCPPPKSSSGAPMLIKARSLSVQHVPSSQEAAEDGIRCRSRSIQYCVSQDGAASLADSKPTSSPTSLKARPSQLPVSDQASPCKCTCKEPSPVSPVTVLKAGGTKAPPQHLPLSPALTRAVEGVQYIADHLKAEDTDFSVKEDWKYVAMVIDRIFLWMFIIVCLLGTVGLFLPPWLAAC
Chain of Neuronal acetylcholine receptor; alpha4/beta2 (P12390 whole entry): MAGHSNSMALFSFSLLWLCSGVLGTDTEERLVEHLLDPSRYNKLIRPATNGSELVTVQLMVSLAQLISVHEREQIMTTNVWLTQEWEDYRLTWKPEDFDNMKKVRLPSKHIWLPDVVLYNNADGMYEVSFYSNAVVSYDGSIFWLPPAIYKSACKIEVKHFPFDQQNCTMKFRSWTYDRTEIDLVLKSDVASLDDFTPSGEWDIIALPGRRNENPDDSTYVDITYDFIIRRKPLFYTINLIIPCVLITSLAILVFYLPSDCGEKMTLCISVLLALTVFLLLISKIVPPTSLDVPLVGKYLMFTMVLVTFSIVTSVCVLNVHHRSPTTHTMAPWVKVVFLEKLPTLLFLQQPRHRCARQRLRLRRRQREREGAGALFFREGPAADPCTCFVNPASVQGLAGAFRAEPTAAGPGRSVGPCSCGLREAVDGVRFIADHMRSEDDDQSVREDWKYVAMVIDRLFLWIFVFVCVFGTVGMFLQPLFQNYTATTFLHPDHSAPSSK
Summary of the method: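 Crude synaptic P2 membranes from Sprague–Dawley rat forebrain (cerebellum and medulla excluded), washed in HEPES-salt buffer pH-unspecified (HEPES 15 mM, NaCl 120 mM, KCl 5.4 mM, MgCl2 0.8 mM, CaCl2 1.8 mM). Mean ± SEM, n = 3-5.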

Chain of Neuronal acetylcholine receptor subunit alpha-7 (Q05941 whole entry): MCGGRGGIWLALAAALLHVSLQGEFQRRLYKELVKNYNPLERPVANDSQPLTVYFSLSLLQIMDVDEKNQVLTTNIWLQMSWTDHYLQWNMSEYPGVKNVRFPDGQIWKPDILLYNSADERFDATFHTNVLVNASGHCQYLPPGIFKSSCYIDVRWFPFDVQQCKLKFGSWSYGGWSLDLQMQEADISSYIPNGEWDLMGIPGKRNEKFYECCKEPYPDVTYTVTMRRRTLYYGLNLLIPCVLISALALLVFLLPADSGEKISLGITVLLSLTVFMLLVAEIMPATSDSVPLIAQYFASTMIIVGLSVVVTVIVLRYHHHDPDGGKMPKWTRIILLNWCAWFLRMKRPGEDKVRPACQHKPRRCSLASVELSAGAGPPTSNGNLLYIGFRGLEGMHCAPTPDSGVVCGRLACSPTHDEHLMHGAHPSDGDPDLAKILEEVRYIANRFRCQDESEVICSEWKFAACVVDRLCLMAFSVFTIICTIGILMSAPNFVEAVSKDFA

Structure (SMILES) | Ki [1] | Ki [2]
C1=C(c2ccnnc2)C2CC[C@H](CC1)N2 | > 10 nM | 19 nM
C1=C(c2cnccn2)C2CC[C@H](CC1)N2 | 250 nM | 12 nM
C1=C(c2cncnc2)C2CC[C@H](CC1)N2 | 10.7 nM | 0.14 nM
C1=C(c2cccnc2)C2CC[C@H](CC1)N2 | 0.95 nM | 0.051 nM
Clc1ccc(C2=CCC[C@H]3CCC2N3)cn1 | 12 nM | 
